Results from ChEMBL document CHEMBL2176925, “Novel ¹⁸F-labeled benzoxazole derivatives as potential positron emission tomography probes for imaging of cerebral β-amyloid plaques in Alzheimer's disease” (J Med Chem, 2012).
The source made the active and inactive calls. No cut-off for these calls is given here.

Key:
[1] = Displacement of [125I]IMPY from amyloid beta (1 to 42) fibrils after 2 hrs by gamma-counting analysis
Procedure, shortened: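 Competition binding with aggregated Aβ1-42 fibrils (60 nM final) and [125I]IMPY. Inhibitors were tested at 10⁻⁵–10⁻¹⁰ M (in ethanol) in 0.2 M PBS, pH 7.4, 1 mL, for 2 h at 37 °C with shaking. Nonspecific binding was defined with 1 μM IMPY. Bound ligand was collected by GF/B filtration and γ-counted. Ki was derived from IC50 via Cheng–Prusoff.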

[2] = n-Octanol-PBS buffer partition coefficient, log D of the compound at 370 kBq after 3 mins at pH 7.4; assay type: physicochemical
Procedure, shortened: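 For log D, tubes containing n-octanol and PBS were vortexed 3 min at room temperature and centrifuged 5 min at 3000 rpm. Weighed samples of the octanol (100 μL) and buffer (500 μL) layers were counted. Log D is the log of the ratio of counts per gram, octanol to PBS.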

[3] = test system: Brain; experiment: Ratio of drug uptake in brain at 2 mins to drug uptake in brain at 60 mins in ddY mouse at 370 kBq/100 ul, iv; assay type: ADME, organism-based; conditions: in vivo
Procedure, shortened: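 Tail-vein injection of 370 kBq/100 μL (saline, 5% EtOH) into male ddY mice (5 weeks, 20−22 g, n = 5). Brain excised at 2 and 60 min, weighed and γ-counted against diluted injectate. Uptake is %ID/g, and the ratio is brain at 2 min divided by brain at 60 min.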

[4] = test system: Brain; experiment: Drug uptake in ddY mouse brain at 370 kBq/100 ul, iv at 60 mins by gamma-counting analysis; assay type: ADME, organism-based; conditions: in vivo, 1 h
Procedure, shortened: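 Normal male ddY mice (5 weeks, 20−22 g, n = 5) received 370 kBq of tracer in 100 μL saline with 5% EtOH via tail vein. Mice were sacrificed at set times after injection, and organs were excised, weighed and γ-counted against diluted injectate aliquots. Values are %ID per gram, except stomach and intestine as %ID per organ, given as mean ± SD of 5 mice.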

[5] = Displacement of [125I]TZDM from amyloid beta (1 to 40) fibrils
[6] = test system: Brain; experiment: Drug uptake in iv dosed ICR mouse brain; assay type: ADME, organism-based; conditions: in vivo
[7] = test system: Brain; experiment: Drug uptake in ddY mouse brain at 370 kBq/100 ul, iv assessed per organ at 60 mins by gamma-counting analysis; assay type: ADME, organism-based; conditions: in vivo, 1 h
[8] = test system: Brain; experiment: Drug uptake in ddY mouse brain at 370 kBq/100 ul, iv assessed per organ at 2 mins by gamma-counting analysis; assay type: ADME, organism-based; conditions: in vivo
[9] = target: Amyloid-beta precursor protein (Homo sapiens) (UniProt P05067); experiment: Binding affinity to amyloid beta plaques in […] brain at 370 kBq/100 ul after 1 hr by immunohistochemical staining method; conditions: tested as the 18F-labelled form
Chain of Amyloid-beta precursor protein (Homo sapiens) (P05067 whole entry): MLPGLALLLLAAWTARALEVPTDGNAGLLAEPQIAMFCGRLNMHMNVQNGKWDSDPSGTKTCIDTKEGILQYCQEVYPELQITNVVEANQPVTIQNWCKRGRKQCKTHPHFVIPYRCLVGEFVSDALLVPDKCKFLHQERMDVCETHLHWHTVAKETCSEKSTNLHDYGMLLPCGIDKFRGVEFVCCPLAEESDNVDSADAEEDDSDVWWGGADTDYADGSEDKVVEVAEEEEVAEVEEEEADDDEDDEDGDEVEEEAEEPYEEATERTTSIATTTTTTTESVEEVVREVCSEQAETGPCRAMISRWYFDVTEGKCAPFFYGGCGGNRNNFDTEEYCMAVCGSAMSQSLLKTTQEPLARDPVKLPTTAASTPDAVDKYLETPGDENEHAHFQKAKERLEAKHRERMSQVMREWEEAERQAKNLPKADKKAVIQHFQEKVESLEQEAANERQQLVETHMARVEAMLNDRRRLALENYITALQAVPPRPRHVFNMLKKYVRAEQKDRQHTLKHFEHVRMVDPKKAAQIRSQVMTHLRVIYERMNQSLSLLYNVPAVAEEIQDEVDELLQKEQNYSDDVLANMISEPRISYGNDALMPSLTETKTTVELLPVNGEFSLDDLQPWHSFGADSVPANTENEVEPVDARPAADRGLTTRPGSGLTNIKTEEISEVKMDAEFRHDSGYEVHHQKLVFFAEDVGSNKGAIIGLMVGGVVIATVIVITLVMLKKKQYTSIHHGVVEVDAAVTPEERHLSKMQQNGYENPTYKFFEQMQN
Procedure, shortened: (§1)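 In vitro autoradiography on paraffin sections. Mouse: Tg C57BL6 APPswe/PSEN1 and wild-type, both 12 months old. Human: AD (person) and normal (person). Sections were deparaffinized through xylene and graded ethanol, held in PBS (0.2 M, pH 7.4) for 30 min, then incubated with tracer (370 kBq/100 μL) for 1 h at room temperature. Washes were 50% ethanol then water. Plates were exposed overnight. Plaques were confirmed by thioflavin-S or monoclonal Aβ1-42 antibody immunostaining.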

[10] = target: Amyloid-beta precursor protein (Homo sapiens) (UniProt P05067); experiment: Binding affinity to amyloid beta plaques in […] brain at 370 kBq/100 ul after 1 hr by autoradiographic analysis; conditions: tested as the 18F-labelled form; procedure, shortened: as §1
[11] = species on record: Mus musculus; experiment: Binding affinity to amyloid beta plaques in transgenic C57BL6 mouse brain expressing APP Swedish mutant/PSEN1 at 370 kBq/100 ul after 1 hr by thioflavinS-staining method; assay type: tissue-based; conditions: tested as the 18F-labelled form; procedure, shortened: as §1
[12] = species on record: Mus musculus; experiment: Binding affinity to amyloid beta plaques in transgenic C57BL6 mouse brain expressing APP Swedish mutant/PSEN1 at 370 kBq/100 ul after 1 hr by autoradiographic analysis; assay type: tissue-based; conditions: tested as the 18F-labelled form; procedure, shortened: as §1
[13] = test system: Mus musculus; experiment: Binding affinity to amyloid beta plaque in transgenic C57BL6 mouse hippocampus expressing APP Swedish mutant at 40.7 MBq, iv after 30 mins by thioflavinS-staining method; assay type: functional, organism-based; set-up: dose or concentration left out as unconfirmed; conditions: tested as the 18F-labelled form
Procedure, shortened: (§2)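 Ex vivo: Tg2576 (C57BL6, APPsw) mice, 18 months old, and age-matched wild-type mice. Each received 40.7 MBq of tracer in 100 μL saline with 5% EtOH iv via the femoral vein and was decapitated 30 min later. Brains were frozen in dry ice and cut into 20 μm sections. Sections were exposed to an imaging plate for 8 h, then the same sections were stained with thioflavin-S.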

[14] = test system: Mus musculus; experiment: Binding affinity to amyloid beta plaque in transgenic C57BL6 mouse cortex expressing APP Swedish mutant at 40.7 MBq, iv after 30 mins by thioflavinS-staining method; assay type: functional, organism-based; set-up: dose or concentration left out as unconfirmed; conditions: tested as the 18F-labelled form; procedure, shortened: as §2
[15] = test system: Mus musculus; experiment: Binding affinity to amyloid beta plaque in transgenic C57BL6 mouse hippocampus expressing APP Swedish mutant/PSEN1 at 40.7 MBq, iv after 30 mins by autoradiographic analysis; assay type: functional, organism-based; conditions: 40.7 M, tested as the 18F-labelled form
[16] = test system: Mus musculus; experiment: Binding affinity to amyloid beta plaque in transgenic C57BL6 mouse cortex expressing APP Swedish mutant/PSEN1 at 40.7 MBq, iv after 30 mins by autoradiographic analysis; assay type: functional, organism-based; conditions: 40.7 M, tested as the 18F-labelled form

Compound | Ki [1] | logD at 0.05 h [2] | Ratio [3] | Ki [5] | Drug uptake [6] | other results
CN(C)c1ccc(-c2cc3cc(OCCOCCOCC[18F])ccc3o2)cc1 | 2 nM | 2.94 | 1.03 | – | – | –
CNc1ccc(-c2cc3cc(OCCOCCOCC[18F])ccc3o2)cc1 | 3.9 nM | 3.73 | 2.11 | – | – | –
CNc1ccc(/C=C/c2ccc(OCCOCCOCC[18F])nc2)cc1 [FLORBETAPIR F 18] | 2.87 nM | – | 3.9 | – | – | Drug uptake [4]: 1.88 % ID/g
CNc1ccc(-c2nc3cc(OCCOCCOCCF)ccc3o2)cc1 | 9.3 nM | – | – | – | – | Activity [9]: Active; Activity [10]: Active; Activity [11]: Active; Activity [12]: Active; Activity [13]: Active; Activity [14]: Active; Activity [15]: Active; Activity [16]: Active
CNc1ccc(-c2cc3cc(OCCOCCOCC[18F])ccc3o2)cn1 | 2.4 nM | 3.11 | 2.34 | – | – | –
CN(C)c1ccc(-c2cc3cc(OCCOCCOCC[18F])ccc3o2)cn1 | 1 nM | 2.32 | 2.11 | – | – | –
CN(C)c1ccc(-c2nc3cc(OCCOCCOCCF)ccc3o2)cc1 | 3.9 nM | – | – | – | – | Activity [9]: Active; Activity [10]: Active; Activity [11]: Active; Activity [12]: Active; Activity [13]: Active; Activity [14]: Active; Activity [15]: Active; Activity [16]: Active

The next lines start with results.

Ki [1] | logD at 0.05 h [2] | Ratio [3] | Ki [5] | Drug uptake [6] | Compound | other results
– | – | – | 0.4 nM | < 1.5 %ID | Oc1ccc(-c2cc3cc([125I])ccc3o2)cc1 | –
0.8 nM | 2.09 | 1.13 | 0.8 nM | – | CN(C)c1ccc(-c2nc3ccc([125I])cc3o2)cc1 | Drug uptake [7]: 1.26 %ID; Drug uptake [8]: 1.43 %ID
– | – | – | 0.4 nM | < 1.5 %ID | CN(C)c1ccc(-c2cc3ccc([125I])cc3o2)cc1 | –
– | – | – | 0.4 nM | < 1.5 %ID | CNc1ccc(-c2cc3cc([125I])ccc3o2)cc1 | –
– | – | – | 0.4 nM | < 1.5 %ID | CN(C)c1ccc(-c2cc3cc([125I])ccc3o2)cc1 | –
